According to publication PMC9177073 (Science Advances, 2022):
Counter-ions that a name gives are not always drawn. Residues, ends and D or L forms follow the SMILES beside them. *: point of attachment. Cbz = O=C(OCc1ccccc1)*

Assays:
[1] = biological target: proteasome (chymotrypsin-like) activity (Mus musculus, UniProt O55234); experiment: Proteasome peptidase activity in mouse brain lysates with inhibitor; type: biochemical; details: brains of 3-month-old mice, replicate samples incubated with inhibitor
Summary of the method: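 Mouse brain tissue lysed mechanically in reaction buffer, with buffer volume scaled to tissue weight; the supernatant was assayed. ATP-stimulated activity used 50 mM tris-HCl pH 7.8 with 1 mM MgCl2, 0.5 mM ATP and 1 mM DTT. ATP-independent activity used 50 mM tris-HCl pH 8.0 with 1 mM MgCl2 and 1 mM DTT. Proteasome inhibitor (1 μM) was added 5 min before starting with 50 μM Suc-LLVY-AMC.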

[2] = cited from earlier work; for ability to penetrate the blood-brain barrier: positive controls of PAMPA
proteasome activity = experiment: Proteasome activity in mouse tissue lysates after intraperitoneal injection; details: in vivo

Compound | ability to penetrate the blood-brain barrier [2] | further results
CC(C)C[C@H](NC(=O)[C@H](Cc1ccccc1)NC(=O)c1cnccn1)B(O)O [bortezomib] |  | effect of inhibitor on increased proteasome activity of NSE-PSMB5 mouse brains [1]: blocked
CC(C)NCC(O)COc1cccc2ccccc12 (stereo not drawn) [propranolol, Propranolol hydrochloride] | known for their ability to penetrate the blood-brain barrier | 
dermorphin | known for their ability to penetrate the blood-brain barrier | 
NCCc1ccc(O)c(O)c1 [Dopamine, Dopamine hydrobromide] |  | ability to cross the blood-brain barrier ([2]; negative control of PAMPA): unable to efficiently cross the blood-brain barrier
Tat^47–57: HIV-1 Tat-derived peptide, synthesized in-house, positive control of PAMPA | known for their ability to penetrate the blood-brain barrier | 
CC(C)C[C@@H](C=O)NC(=O)[C@H](CC(C)C)NC(=O)[C@H](CC(C)C)NC(=O)OCc1ccccc1 [MG132, N-carbobenzyloxy-L-leucyl-L-leucyl-L-leucinal] (Cbz-Leu-Leu-Leu-aldehyde) |  | effect of inhibitor on the TAT1-8,9TOD-induced increase of proteasome activity (proteasome activity): could be blocked
